Reference: ChEMBL document CHEMBL2016504, “New saccharin derivatives as tyrosinase inhibitors” (Bioorg Med Chem, 2012)

Tests used:
Musa x paradisiaca = test: Competitive inhibition of banana tyrosinase using catechol as substrate by Lineweaver-Burk plot analysis
Method in brief: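 Banana PPO was partially purified: ammonium sulfate to 80% saturation, dialysis in 5 mM phosphate, then a Sepharose 4B-tyrosine-p-aminobenzoic acid affinity column eluted with 1 M NaCl, 5 mM phosphate, pH 7.0. Catechol oxidation was read as the rise in A420, in duplicate, corrected for non-enzymatic change. Ki and inhibition type came from Lineweaver–Burk 1/V vs 1/[S] plots at two inhibitor levels (0.01–0.20 mM).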

[1] = Inhibition of desert banana tyrosinase using p-cresol as substrate; design: species or system Musa acuminata

O=C(Nc1cccc(Cl)c1)Nc1ccc2c(c1)S(=O)(=O)NC2=O
Kic (Musa x paradisiaca): 5.85 µM

O=C1NS(=O)(=O)c2cc(NC(=S)Nc3cccc(Cl)c3)ccc21
Kic (Musa x paradisiaca): 28.3 µM

O[C@@H](CS)[C@@H](O)CS (relative stereo) [DITHIOTHREITOL]
IC50 [1]: 63 µM

O=C1NS(=O)(=O)c2cc(NC(=S)Nc3ccccc3)ccc21
Kic (Musa x paradisiaca): 10.7 µM

O=S(O)S(=O)(=O)O [SODIUM METABISULFITE]
IC50 [1]: 65 µM

O=C1NS(=O)(=O)c2cc(NC(=S)Nc3ccccc3F)ccc21
Kic (Musa x paradisiaca): 4.23 µM

COc1ccc(NC(=O)Nc2ccc3c(c2)S(=O)(=O)NC3=O)cc1
Kic (Musa x paradisiaca): 16.6 µM

O=C(Nc1cccc([N+](=O)[O-])c1)Nc1ccc2c(c1)S(=O)(=O)NC2=O
Kic (Musa x paradisiaca): 16.9 µM

O=C(Nc1cccc(F)c1)Nc1ccc2c(c1)S(=O)(=O)NC2=O
Kic (Musa x paradisiaca): 12.1 µM

O=C1NS(=O)(=O)c2cc(NC(=S)Nc3cccc(F)c3)ccc21
Kic (Musa x paradisiaca): 11.1 µM

O=C(Nc1ccc(Cl)cc1)Nc1ccc2c(c1)S(=O)(=O)NC2=O
Kic (Musa x paradisiaca): 40.2 µM

COc1ccc(NC(=S)Nc2ccc3c(c2)S(=O)(=O)NC3=O)cc1
Kic (Musa x paradisiaca): 9.81 µM

O=C(Nc1ccc(Cl)c(Cl)c1)Nc1ccc2c(c1)S(=O)(=O)NC2=O
Kic (Musa x paradisiaca): 14.9 µM

O=C1NS(=O)(=O)c2cc(NC(=S)Nc3cccc(I)c3)ccc21
Kic (Musa x paradisiaca): 3.95 µM

O=C1NS(=O)(=O)c2cc(NC(=S)Nc3ccc(Cl)cc3Cl)ccc21
Kic (Musa x paradisiaca): 10.1 µM

O=C1NS(=O)(=O)c2cc(NC(=S)Nc3ccc([N+](=O)[O-])cc3)ccc21
Kic (Musa x paradisiaca): 19.5 µM

O=C(Nc1ccc2c(c1)S(=O)(=O)NC2=O)Nc1ccccc1F
Kic (Musa x paradisiaca): 35.1 µM

Nc1ccc2c(c1)S(=O)(=O)NC2=O
Kic (Musa x paradisiaca): 13.6 µM

N[C@@H](CS)C(=O)O [CYSTEINE]
IC50 [1]: 322 µM

Cc1ccc(NC(=O)Nc2ccc3c(c2)S(=O)(=O)NC3=O)cc1
Kic (Musa x paradisiaca): 16.2 µM

O=C1O[C@H]([C@@H](O)CO)C(O)=C1O [ASCORBIC ACID]
IC50 [1]: 437 µM
Ki [1]: 530 µM

O=C1NS(=O)(=O)c2cc(NC(=S)Nc3cc(Cl)cc(Cl)c3)ccc21
Kic (Musa x paradisiaca): 13.7 µM

O=C1NS(=O)(=O)c2cc(NC(=S)Nc3ccc(F)cc3)ccc21
Kic (Musa x paradisiaca): 14.8 µM

O=C(Nc1ccc(F)cc1)Nc1ccc2c(c1)S(=O)(=O)NC2=O
Kic (Musa x paradisiaca): 15.6 µM

O=C(Nc1ccc([N+](=O)[O-])cc1)Nc1ccc2c(c1)S(=O)(=O)NC2=O
Kic (Musa x paradisiaca): 22 µM

Cc1ccc(NC(=S)Nc2ccc3c(c2)S(=O)(=O)NC3=O)cc1
Kic (Musa x paradisiaca): 9.96 µM

O=C(Nc1ccccc1)Nc1ccc2c(c1)S(=O)(=O)NC2=O
Kic (Musa x paradisiaca): 13.4 µM

COc1cccc(NC(=O)Nc2ccc3c(c2)S(=O)(=O)NC3=O)c1
Kic (Musa x paradisiaca): 14.1 µM
